Test results reported in ChEMBL document CHEMBL2331225, “Structure-based design, synthesis and evaluation of novel anthra[1,2-d]imidazole-6,11-dione derivatives as telomerase inhibitors and potential for cancer polypharmacology” (Eur J Med Chem, 2013).
Activity calls are given as the source filed them. No cut-off for these calls is given here.

Key:
[1] = Cytotoxicity against human H1299 cells assessed as cell viability at 100 uM after 48 hrs by MTT assay; type: functional; conditions: NCI-H1299, 48 h, read-out: Activity
Procedure, shortened: (§1)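 H1299 cells at about 2 × 10³ per well were grown 24 h at 37 °C in 5% CO₂. Compounds were dissolved in DMSO just before use and diluted into complete medium. After 48 h exposure, MTT was added for 4 h at 37 °C, then lysis buffer (20% SDS, 50% DMF) for 16 h at 37 °C. Absorbance was read at 550 nm.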

[2] = target: T1, Telomerase reverse transcriptase (Homo sapiens, UniProt O14746); test: Inhibition of TERT transcriptional activity in human H1299 cells assessed SEAP activity at 1 uM incubated for 24 hrs by SEAP assay; type: cell-based; parameters: scale not given: the % may be the effect or the level left
T1 sequence (O14746 whole entry): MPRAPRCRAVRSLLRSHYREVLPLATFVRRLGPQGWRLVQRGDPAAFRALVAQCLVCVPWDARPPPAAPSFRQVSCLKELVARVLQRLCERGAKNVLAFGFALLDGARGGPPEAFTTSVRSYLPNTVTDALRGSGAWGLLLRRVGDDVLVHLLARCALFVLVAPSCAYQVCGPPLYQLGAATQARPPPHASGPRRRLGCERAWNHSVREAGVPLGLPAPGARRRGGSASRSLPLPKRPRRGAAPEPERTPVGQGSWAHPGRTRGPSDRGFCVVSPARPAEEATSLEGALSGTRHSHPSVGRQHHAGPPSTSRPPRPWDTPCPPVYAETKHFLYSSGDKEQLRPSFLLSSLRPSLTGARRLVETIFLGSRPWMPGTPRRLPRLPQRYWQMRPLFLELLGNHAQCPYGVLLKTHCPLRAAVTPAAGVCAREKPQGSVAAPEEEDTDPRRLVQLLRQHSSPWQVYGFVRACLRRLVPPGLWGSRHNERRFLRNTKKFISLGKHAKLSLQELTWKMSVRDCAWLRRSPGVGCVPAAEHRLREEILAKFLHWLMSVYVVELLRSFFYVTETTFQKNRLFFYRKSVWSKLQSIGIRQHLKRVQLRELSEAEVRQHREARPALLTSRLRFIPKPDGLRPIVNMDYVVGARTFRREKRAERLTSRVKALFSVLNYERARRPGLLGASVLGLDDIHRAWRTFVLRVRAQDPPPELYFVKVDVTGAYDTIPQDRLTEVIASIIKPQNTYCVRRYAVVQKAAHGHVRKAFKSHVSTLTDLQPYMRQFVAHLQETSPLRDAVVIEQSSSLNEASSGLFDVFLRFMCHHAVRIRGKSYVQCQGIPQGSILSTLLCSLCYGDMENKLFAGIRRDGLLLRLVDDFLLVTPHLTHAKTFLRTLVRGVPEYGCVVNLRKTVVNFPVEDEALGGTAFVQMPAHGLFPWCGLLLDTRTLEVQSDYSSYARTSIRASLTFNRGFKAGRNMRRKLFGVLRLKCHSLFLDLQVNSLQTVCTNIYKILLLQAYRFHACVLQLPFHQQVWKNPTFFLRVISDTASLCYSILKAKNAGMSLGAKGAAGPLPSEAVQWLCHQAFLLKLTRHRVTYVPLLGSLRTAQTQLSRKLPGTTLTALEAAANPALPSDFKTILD
Procedure, shortened: (§2)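 H1299 stable clones carry the hTERT promoter (−3338 to +1 bp) upstream of SEAP, introduced by electroporation and selected with G418. About 2 × 10³ cells per well were grown 24 h at 37 °C, given fresh medium, then drug for 24 h. Collected media were heated at 65 °C for 10 min, mixed with equal SEAP buffer (2 M diethanolamine, 1 mM MgCl₂, 20 mM L-homoarginine) and p-nitrophenyl phosphate at 12 mM final.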

[3] = Cytotoxicity against human H1299 cells assessed as cell viability at 10 uM after 48 hrs by MTT assay; type: functional; conditions: NCI-H1299, 48 h, read-out: Activity; procedure, shortened: as §1
[4] = target: T1, Telomerase reverse transcriptase; test: Inhibition of TERT transcriptional activity in human H1299 cells assessed SEAP activity at 10 uM incubated for 24 hrs by SEAP assay; type: cell-based; parameters: scale not given: the % may be the effect or the level left; procedure, shortened: as §2
[5] = system: PC-3; test: Growth inhibition of human PC3 cells after 48 hrs by SRB assay; type: functional, cell-based; conditions: PC-3, 48 h
Procedure, shortened: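 PC-3 cells were seeded in medium with 5% FBS; after 24 h a plate was fixed with 10% TCA as T₀. Vehicle (0.1% DMSO) or compound was given for 48 h, then cells were TCA-fixed, stained with 0.4% SRB in 1% acetic acid, solubilized in 10 mM Trizma base and read at 515 nm. IC₅₀ is the concentration halving the protein increase seen in controls.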

[6] = target: T1, Telomerase reverse transcriptase; test: Inhibition of TERT transcriptional activity in human H1299 cells assessed SEAP activity at 100 uM incubated for 24 hrs by SEAP assay; type: cell-based; parameters: scale not given: the % may be the effect or the level left; procedure, shortened: as §2
[7] = system: IMR-90; test: Cytotoxicity against human IMR90 cells after 48 hrs by MTT assay; type: cell-based; conditions: IMR-90, 48 h
[8] = Cytotoxicity against human H1299 cells assessed as cell viability at 1 uM after 48 hrs by MTT assay; type: functional; conditions: NCI-H1299, 48 h, read-out: Activity; procedure, shortened: as §1
[9] = Cytotoxicity against human H1299 cells expressing hTERT and SEAP after 48 hrs by MTT assay; type: cell-based; conditions: nci-h1299, 48 h
Procedure, shortened: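 H1299 stably carrying P_hTERT-SEAP, about 2 × 10³ cells per well, were grown 24 h at 37 °C, washed with PBS and given fresh medium. Compounds were added at varying amounts for 48 h, and growth was measured by MTT read at 550 nm. Values come from three experiments, with untreated cells set as 100%.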

[10] = target: T1, Telomerase reverse transcriptase; test: Inhibition of TERT activity in human H1299 cells homogenates incubated for 5 mins at 100 uM by TRAP assay; type: cell-free
Procedure, shortened: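 Telomerase-active extracts were prepared from H1299 cells, and lysate protein was measured against BSA standards. Compounds were tested in the TRAP assay, with RNase A-treated extracts as negative controls.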

[11] = system: PC-3; test: Cytotoxicity against human PC3 cells assessed as cell growth level at 10 uM; type: functional
[12] = system: DU-145; test: Cytotoxicity against human DU145 cells assessed as cell growth level at 10 uM; type: functional
[13] = system: A498; test: Cytotoxicity against human A498 cells assessed as cell growth level at 10 uM; type: functional

| Compound | viability at 100 µM [1] [%] | Activity [2] [%] | viability at 10 µM [3] [%] | Activity [4] [%] | IC50 [5] [µM] | Activity [6] [%] | IC50 [7] [µM] | viability at 1 µM [8] [%] | Activity [9] | TERT inhibition (active/not active) [10] | Activity [11] [%] | Activity [12] [%] | Activity [13] [%] |
| --- | --- | --- | --- | --- | --- | --- | --- | --- | --- | --- | --- | --- | --- |
| O=C1c2ccccc2C(=O)c2c1ccc1nc(CCN3CCN(Cc4ccccc4)CC3)[nH]c21 | 6 | 73 | 54 | 5 | 16 | 0 | 100 | 96 | Non-toxic | inactive |  |  |  |
| CCCN(C)Cc1nc2ccc3c(c2[nH]1)C(=O)c1ccccc1C3=O | 0 | 96 | 80 | 34 | 17.1 | 0 |  | 93 |  | inactive |  |  |  |
| O=C(CCCl)Nc1ccc2c(c1NC(=O)CCCl)C(=O)c1ccccc1C2=O | 6 | 87 | 34 | 13 | > 30 | 0 |  | 94 |  | inactive |  |  |  |
| CN1CCN(CCc2nc3ccc4c(c3[nH]2)C(=O)c2ccccc2C4=O)CC1 | 0 | 74 | 32 | 7 | 17.3 | 0 |  | 87 |  | inactive |  |  |  |
| O=C1c2ccccc2C(=O)c2c1ccc1nc(CCN3CCN(c4ncccn4)CC3)[nH]c21 | 0 | 83 | 84 | 35 | > 30 | 0 | 100 | 91 | Non-toxic | inactive |  |  |  |
| O=C1c2ccccc2C(=O)c2c1ccc1nc(CCCl)[nH]c21 | 40 | 95 | 86 | 83 | 5.2 | 8 |  | 91 |  | inactive |  |  |  |
| CC(C)N(C)Cc1nc2ccc3c(c2[nH]1)C(=O)c1ccccc1C3=O | 0 | 77 | 23 | 1 | 6.7 | 0 |  | 96 |  | inactive |  |  |  |
| O=C1c2ccccc2C(=O)c2c1ccc1nc(CN3CCCCCC3)[nH]c21 | 0 | 107 | 85 | 66 | 10.5 | 4 |  | 104 |  | inactive |  |  |  |
| O=C1c2ccccc2C(=O)c2c1ccc1nc(CN3CCC4(CC3)OCCO4)[nH]c21 | 15 | 97 | 79 | 96 | 21.6 | 14 |  | 103 |  | inactive |  |  |  |
| O=C1c2ccccc2C(=O)c2c1ccc1nc(CCN3CCN(c4ccccc4)CC3)[nH]c21 | 65 | 103 | 96 | 93 | > 30 | 37 |  | 94 |  | inactive |  |  |  |
| COc1cccc(N2CCN(Cc3nc4ccc5c(c4[nH]3)C(=O)c3ccccc3C5=O)CC2)c1 | 24 | 105 | 58 | 30 | 15.3 | 3 |  | 81 |  | inactive |  |  |  |
| O=C1c2ccccc2C(=O)c2c1ccc1nc(CNCc3ccccc3C(F)(F)F)[nH]c21 | 6 | 87 | 96 | 81 | > 30 | 0 |  | 99 |  | inactive |  |  |  |
| CCN(C)Cc1nc2ccc3c(c2[nH]1)C(=O)c1ccccc1C3=O | 0 | 97 | 65 | 39 | 7.5 | 0 |  | 99 |  | inactive |  |  |  |
| O=C1c2ccccc2C(=O)c2c1ccc1nc(CN3CCCCC3)[nH]c21 | 20 | 76 | 79 | 44 | 10.3 | 7 | 100 | 111 | Non-toxic | inactive | 74.9 | 81.94 | 61.84 |
| O=C1c2ccccc2C(=O)c2c1ccc1nc(CN3CCOCC3)[nH]c21 | 13 | 102 | 71 | 97 | 12.4 | 26 |  | 90 |  | inactive |  |  |  |
| CN(CCc1ccccn1)Cc1nc2ccc3c(c2[nH]1)C(=O)c1ccccc1C3=O | 0 | 96 | 99 | 51 | 14.2 | 0 |  | 104 |  | inactive | 83.7 | 99.83 | 69.6 |
| O=C1c2ccccc2C(=O)c2c1ccc1nc(CN3CCN(c4ncccn4)CC3)[nH]c21 | 28 | 111 | 74 | 92 | 27.9 | 19 |  | 85 |  | inactive |  |  |  |
| CN(Cc1nc2ccc3c(c2[nH]1)C(=O)c1ccccc1C3=O)Cc1c2ccccc2cc2ccccc12 | 42 | 102 | 84 | 77 | > 30 | 12 |  | 98 |  | inactive |  |  |  |
| N#Cc1ccccc1N1CCN(Cc2nc3ccc4c(c3[nH]2)C(=O)c2ccccc2C4=O)CC1 | 22 | 106 | 62 | 57 | 29 | 6 |  | 78 |  | inactive |  |  |  |
| O=C1c2ccccc2C(=O)c2c1ccc1nc(CNCc3cccc(C(F)(F)F)c3)[nH]c21 | 32 | 87 | 110 | 89 | > 30 | 4 |  | 114 |  | inactive |  |  |  |
| CC1CCN(Cc2nc3ccc4c(c3[nH]2)C(=O)c2ccccc2C4=O)CC1 | 32 | 102 | 110 | 97 | > 30 | 26 |  | 114 |  | inactive |  |  |  |
| O=C1c2ccccc2C(=O)c2c1ccc1nc(CN3CCN(c4ccccc4)CC3)[nH]c21 | 18 | 92 | 54 | 77 | > 30 | 6 |  | 90 |  | inactive | 90.69 | 77.91 | 75.09 |
| COc1cccc(CN(C)Cc2nc3ccc4c(c3[nH]2)C(=O)c2ccccc2C4=O)c1 | 9 | 105 | 98 | 78 | 18.7 | 0 |  | 97 |  | inactive |  |  |  |
